In ChEMBL document CHEMBL3102757, “Synthesis and evaluation of the antiparasitic activity of bis-(arylmethylidene) cycloalkanones” (Eur J Med Chem, 2014):
Calls of active or inactive are those of the source. No cut-off for these calls is given here.

Legend:
[1] = Cytotoxicity against mouse L929 cells after 96 hrs by Alamar blue assay; format: cell-based
How it was run: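 L-929 fibroblasts seeded at 4.0×10^3 per well, same culture timing as the infection assay, exposed to rising concentrations for 96 h in tetraplicate. alamarBlue added, absorbance at 570 and 600 nm after 4–6 h. Viability as % reduction versus untreated cells. CC50 by linear interpolation.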

[2] = Selectivity index, ratio of CC50 for mouse L929 cells to IC50 for Trypanosoma cruzi Tulahuen amastigotes; format: functional
How it was run: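 Ratio of L-929 CC50 (alamarBlue, 96 h) to amastigote IC50 from the β-galactosidase infection assay.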

[3] = molecular target: T1, Glutathione reductase, mitochondrial (Homo sapiens, UniProt P00390); experiment: Inhibition of human recombinant glutathione reductase using glutathione as substrate preincubated for 30 mins by colorimetric assay
T1 sequence (P00390 whole entry): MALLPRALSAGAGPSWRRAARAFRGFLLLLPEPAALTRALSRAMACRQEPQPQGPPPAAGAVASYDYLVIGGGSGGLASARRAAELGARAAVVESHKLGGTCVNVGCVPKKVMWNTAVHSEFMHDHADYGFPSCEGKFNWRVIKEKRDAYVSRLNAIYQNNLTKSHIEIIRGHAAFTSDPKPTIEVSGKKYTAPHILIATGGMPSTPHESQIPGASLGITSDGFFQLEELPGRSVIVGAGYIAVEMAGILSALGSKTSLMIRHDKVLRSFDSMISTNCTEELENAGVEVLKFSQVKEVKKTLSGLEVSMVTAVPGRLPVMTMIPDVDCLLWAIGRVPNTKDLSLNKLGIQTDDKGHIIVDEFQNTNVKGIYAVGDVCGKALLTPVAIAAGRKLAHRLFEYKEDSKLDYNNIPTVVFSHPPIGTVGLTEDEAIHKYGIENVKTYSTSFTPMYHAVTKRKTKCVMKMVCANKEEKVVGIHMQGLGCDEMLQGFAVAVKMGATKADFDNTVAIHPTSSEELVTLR
How it was run: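 Recombinant human glutathione reductase (10 mU) in 100 mM potassium phosphate pH 7.0, 1 mM EDTA, 400 µM NADPH. Pre-incubated with compound 30 min at 27 °C. Started with oxidized glutathione (10 µL of 1 mM stock). […] Carmustine positive control.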

[4] = test system: Trypanosoma cruzi; experiment: Trypanocidal activity against Trypanosoma cruzi Tulahuen amastigotes infected in mouse L929 cells assessed as parasite growth inhibition after 7 days by beta-galactosidase assay; format: functional, organism-based; conditions: L929, 168 h
How it was run: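 L-929 fibroblasts (4.0×10^3/well) infected with β-galactosidase-expressing Tulahuen trypomastigotes (4.0×10^4/well) for 2 h, then washed. Compounds added at 48 h, in tetraplicate, RPMI without phenol red plus 10% FBS. After 7 days, chlorophenol red β-D-galactopyranoside (100 µM) and 0.1% Nonidet P-40 added overnight at 37 °C. Read at 570 nm as % growth inhibition. Benznidazole control.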

[5] = molecular target: Cruzipain (Trypanosoma cruzi) (UniProt P25779); experiment: Inhibition of Trypanosoma cruzi recombinant cruzaine using Z-FR-AMC as substrate at 100 uM preincubated for 10 mins measured for 5 mins by spectrophotometric analysis in presence of triton relative to DMSO-treated control
How it was run: (§1)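 Fluorescence at ex 340/em 440 nm followed 5 min. Compounds screened at 100 µM. The main screen used 0.01% Triton without pre-incubation. Checks used 0.1% or no Triton and a 10-min pre-incubation. Triplicates, activity versus DMSO control.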

[6] = molecular target: Cruzipain (Trypanosoma cruzi) (UniProt P25779); experiment: Inhibition of Trypanosoma cruzi recombinant cruzaine using Z-FR-AMC as substrate at 100 uM preincubated for 10 mins measured for 5 mins by spectrophotometric analysis relative to DMSO-treated control; how it was run: as §1
[7] = molecular target: Trypanothione reductase (Trypanosoma cruzi, UniProt P28593); experiment: Inhibition of Trypanosoma cruzi trypanothione reductase expressed in Escherichia coli BL21(DE3) assessed as reduction of oxidized trypanothione preincubated for 30 mins measured for 30 mins by spectrophotometric analysis
[8] = test system: Leishmania amazonensis; experiment: Antileishmanial activity against Leishmania amazonensis IFLA/BR/1967/PH-8 promastigotes assessed as parasite growth inhibition after 48 hrs by MTT assay; conditions: IFLA/BR/1967/PH-8, 48 h
[9] = Selectivity index, ratio of CC50 for mouse peritoneal macrophages to IC50 for Leishmania amazonensis IFLA/BR/1967/PH-8 promastigotes; format: functional
How it was run: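 Ratio of peritoneal macrophage CC50 (MTT, 24 h) to promastigote IC50 (MTT, 48 h).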

[10] = Cytotoxicity against mouse peritoneal macrophages after 24 hrs by MTT assay; format: cell-based, Peritoneal macrophage cell
How it was run: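 Murine peritoneal macrophages (5×10^5) cultured 24 h with a range of compound concentrations. Viability read by MTT, given as % lysis relative to cultures treated with amphotericin B (1 µg/mL).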

Chain of Cruzipain (Trypanosoma cruzi) (P25779 123-467 limits assumed): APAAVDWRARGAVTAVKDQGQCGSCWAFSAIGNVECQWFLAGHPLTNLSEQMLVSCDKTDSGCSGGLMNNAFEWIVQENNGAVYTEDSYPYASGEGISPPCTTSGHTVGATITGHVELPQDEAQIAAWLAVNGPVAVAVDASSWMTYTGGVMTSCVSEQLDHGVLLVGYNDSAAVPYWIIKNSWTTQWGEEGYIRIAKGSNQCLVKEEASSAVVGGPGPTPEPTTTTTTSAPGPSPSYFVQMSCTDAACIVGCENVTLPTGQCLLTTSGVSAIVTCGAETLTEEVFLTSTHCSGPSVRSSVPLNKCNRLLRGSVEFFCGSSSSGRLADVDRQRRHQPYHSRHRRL
Chain of Trypanothione reductase (P28593 whole entry): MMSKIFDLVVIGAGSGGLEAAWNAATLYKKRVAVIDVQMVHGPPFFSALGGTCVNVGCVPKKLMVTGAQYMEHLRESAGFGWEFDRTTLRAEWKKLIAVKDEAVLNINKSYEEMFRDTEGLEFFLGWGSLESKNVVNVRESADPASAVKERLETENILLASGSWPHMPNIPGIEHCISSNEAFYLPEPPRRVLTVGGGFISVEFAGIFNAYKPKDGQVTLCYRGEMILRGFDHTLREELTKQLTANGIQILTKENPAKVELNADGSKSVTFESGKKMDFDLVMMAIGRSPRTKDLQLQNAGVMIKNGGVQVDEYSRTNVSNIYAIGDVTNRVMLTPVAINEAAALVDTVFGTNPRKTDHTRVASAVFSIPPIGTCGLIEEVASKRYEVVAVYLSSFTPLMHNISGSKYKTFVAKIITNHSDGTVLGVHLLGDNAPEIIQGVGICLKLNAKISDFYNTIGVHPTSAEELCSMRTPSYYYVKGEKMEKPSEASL

| SMILES | CC50 at 96 h [1] [µM] | Ratio CC50/IC50 [2] | IC50 [3] [µM] | IC50 [4] [µM] | inhibition [5] | inhibition [6] [%] | IC50 [7] [µM] | IC50 [8] [µM] | Ratio CC50/IC50 [9] | CC50 at 24 h [10] [µM] |
| --- | --- | --- | --- | --- | --- | --- | --- | --- | --- | --- |
| O=C(Cn1ccnc1[N+](=O)[O-])NCc1ccccc1 [BENZNIDAZOLE] | > 1000 | >262 | – | – | – | – | – | – | – | – |
| O=C1/C(=C/c2ccncc2)CC/C1=C\c1ccncc1 | – | – | > 100 | > 250 | inactive | 23 | > 100 | – | – | – |
| C[C@@H]1[C@H](O)[C@@H](C)/C=C/C=C/C=C/C=C/C=C/C=C/C=C/[C@H](O[C@@H]2O[C@H](C)[C@@H](O)[C@H](N)[C@@H]2O)C[C@@H]2O[C@](O)(C[C@@H](O)C[C@@H](O)[C@H](O)CC[C@@H](O)C[C@@H](O)CC(=O)O[C@H]1C)C[C@H](O)[C@H]2C(=O)O [AMPHOTERICIN B] | – | – | – | – | – | – | – | 0.08 | 8.8 | 0.7 |
| O=C1/C(=C/c2ccc([N+](=O)[O-])cc2)CC/C1=C\c1ccc([N+](=O)[O-])cc1 | – | – | > 100 | > 250 | inactive | 35 | > 100 | – | – | – |
| CN(C)c1ccc(/C=C2\CC/C(=C\c3ccc(N(C)C)cc3)C2=O)cc1 | – | – | > 100 | > 250 | – | – | > 100 | 44.1 | 0.4 | 17.6 |
| O=C1/C(=C/c2ccnc3ccccc23)CCC/C1=C\c1ccnc2ccccc12 | – | – | > 100 | > 250 | inactive | 42 | > 100 | 0.6 | 1 | 0.6 |
| O=NN(CCCl)C(=O)NCCCl [CARMUSTINE] | – | – | 8.1 | – | – | – | – | – | – | – |
| Cc1ccc(/C=C2\CCC/C(=C\c3ccc(C)cc3)C2=O)cc1 | 250 | 1.1 | > 100 | 230 | inactive | 32 | > 100 | 110 | 0.2 | 19.7 |
| [N-]=[N+]=NCc1ccc(/C=C2\CC/C(=C\c3ccc(CN=[N+]=[N-])cc3)C2=O)cc1 | – | – | 228 | > 250 | – | – | > 100 | – | – | – |
| Cc1ccc(/C=C2\CC/C(=C\c3ccc(C)cc3)C2=O)cc1 | – | – | > 100 | > 250 | – | – | > 100 | 52.6 | 0.7 | 39.4 |
| O=C1/C(=C/c2ccc(Cn3cc(CCO)nn3)cc2)CC/C1=C\c1ccc(Cn2cc(CCO)nn2)cc1 | – | – | > 100 | > 250 | inactive | 16 | > 100 | 50.9 | 1.2 | 60.4 |
| O=C1/C(=C/c2ccnc3ccccc23)CC/C1=C\c1ccnc2ccccc12 | 25.3 | 3.6 | > 100 | 7 | – | – | > 100 | 4.9 | 0.8 | 3.7 |
| O=C1/C(=C/c2ccccc2)CCC/C1=C\c1ccccc1 [2,6-DIBENZYLIDENECYCLOHEXANONE] | – | – | > 100 | > 250 | inactive | 31 | 45.8 | 8.4 | 6 | 50.6 |
| O=C1/C(=C/c2ccc(Cn3cc(-c4ccccc4)nn3)cc2)CC/C1=C\c1ccc(Cn2cc(-c3ccccc3)nn2)cc1 | – | – | > 100 | > 250 | – | – | > 100 | – | – | – |
| O=C1/C(=C/c2ccc[nH]2)CCC/C1=C\c1ccc[nH]1 | 375 | 1.5 | > 100 | 249 | – | – | > 100 | 5.3 | 15.7 | 83.2 |
| O=C1/C(=C/c2ccccc2)CC/C1=C\c1ccccc1 | 375 | 5.1 | > 100 | 73 | – | – | > 100 | 46.6 | 1.6 | 76.2 |
| CN(C)c1ccc(/C=C2\CCC/C(=C\c3ccc(N(C)C)cc3)C2=O)cc1 | – | – | > 100 | > 250 | – | – | > 100 | 18.6 | 1.1 | 20.8 |
| O=C1/C(=C/c2cccc3cnccc23)CC/C1=C\c1cccc2cnccc12 | 500 | 16 | > 100 | 31.3 | – | – | > 100 | 0.9 | 23.8 | 21.4 |
| O=C1/C(=C/c2cccc3cnccc23)CCC/C1=C\c1cccc2cnccc12 | 188 | 2.7 | > 100 | 68.7 | inactive | 19 | > 100 | 8.4 | 9.3 | 78.1 |
| O=C1/C(=C/c2ccncc2)CCC/C1=C\c1ccncc1 | – | – | > 100 | > 250 | inactive | 66 | 14.7 | 1.2 | 19.9 | 23.9 |
| O=C1/C(=C/c2ccc[nH]2)CC/C1=C\c1ccc[nH]1 | – | – | > 100 | > 250 | – | – | > 100 | 14.7 | 3.8 | 55.8 |
